Source: ChEMBL document CHEMBL3085764, “Azole-carbodithioate hybrids as vaginal anti-Candida contraceptive agents: design, synthesis and docking studies” (Eur J Med Chem, 2013)
≈ marks a conversion by molar mass, not a printed value.

What was measured:
[1] = Spermicidal activity in human semen assessed as sperm immobilization at 1.0 % w/v up to 30 seconds by phase contrast microscopy; assay type: functional
Escherichia coli = assay: Antibacterial activity against Escherichia coli ATCC 9637 after 48 hrs by broth microdilution technique; assay type: functional; conditions: ATCC 9637, 48 h
In short: (§1)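 Broth microdilution following NCCLS guidelines in Mueller Hinton broth. Inoculum held at 1-5 × 10^3 cfu/mL. Plates incubated at 35 °C in a moist, dark chamber for 48 h. MIC and IC50 read spectrophotometrically at 492 nm.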

Candida albicans [2] = assay: Antifungal activity against Candida albicans clinical isolate after 48 hrs by broth microdilution technique; assay type: functional, organism-based
In short: (§2)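 MIC by broth microdilution following NCCLS guidelines, in RPMI 1640 buffered with MOPS. Starting inoculum 1-5 × 10^3 CFU/mL. Plates incubated at 35 °C. MIC and IC50 read spectrophotometrically at 492 nm after 48 h.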

Candida albicans [3] = assay: Antifungal activity against Candida albicans ATCC 10231 after 48 hrs by broth microdilution technique; assay type: functional, organism-based; conditions: ATCC 10231, 48 h; in short: as §2
[4] = system: Trichophyton mentagrophytes; assay: Antifungal activity against Trichophyton mentagrophytes after 48 hrs by broth microdilution technique; assay type: functional, organism-based; in short: as §2
Trichomonas vaginalis = assay: Trichomonacidal activity against Trichomonas vaginalis after 48 hrs by trypan blue exclusion assay; assay type: functional; conditions: read-out: MEC
In short: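 T. vaginalis in log phase, grown in TYM with 10% FCS, vitamin mixture and penicillin/streptomycin at 37 °C. DMSO stocks ([…]) serially diluted in TYM down to 0.1 µg/mL; DMSO/TYM vehicle controls. 5 × 10^4 trophozoites added and incubated anaerobically at 37 °C. Viability checked by trypan blue from 3 to 48 h. MIC = lowest concentration killing all cells by 48 h. Three repeats.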

Sporothrix schenckii = assay: Antifungal activity against Sporothrix schenckii after 48 hrs by broth microdilution technique; assay type: functional, organism-based; in short: as §2
HeLa = assay: Cytotoxicity against human HeLa cells after 5 hrs by LDH assay
Pseudomonas aeruginosa = assay: Antibacterial activity against Pseudomonas aeruginosa ATCC BAA-427 after 48 hrs by broth microdilution technique; assay type: functional; conditions: ATCC BAA-427, 48 h; in short: as §1
[5] = Growth inhibition of Lactobacillus acidophilus after 72 hrs by colony counting method
In short: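 Rogosa SL agar plates (7.5%, 0.132% acetic acid), with or without compound, inoculated with L. acidophilus (~70 […]/10 cm²). Incubated 72 h at 37 °C in 5% CO2/95% air. Colony number and size recorded. Value = average colony size (% of control) × colony number / 100.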

Candida albicans [6] = assay: Antifungal activity against Candida albicans clinical isolate CDRI after 48 hrs by broth microdilution technique; assay type: functional, organism-based; in short: as §2
Staphylococcus aureus = assay: Antibacterial activity against Staphylococcus aureus ATCC 25923 after 48 hrs by broth microdilution technique; assay type: functional; conditions: ATCC 25923, 48 h; in short: as §1
Cryptococcus neoformans = assay: Antifungal activity against Cryptococcus neoformans after 48 hrs by broth microdilution technique; assay type: functional, organism-based; in short: as §2
Candida parapsilosis = assay: Antifungal activity against Candida parapsilosis ATCC 22019 after 48 hrs by broth microdilution technique; assay type: functional, organism-based; conditions: Lodderomyces parapsilosis, ATCC 22019, 48 h; in short: as §2
Candida albicans [7] = assay: Antifungal activity against Candida albicans MTCC 183 after 48 hrs by broth microdilution technique; assay type: functional, organism-based; conditions: MTCC 183, 48 h; in short: as §2
Candida albicans [8] = assay: Antifungal activity against Candida albicans after 48 hrs by broth microdilution technique; assay type: functional, organism-based; in short: as §2
Klebsiella pneumoniae = assay: Antibacterial activity against Klebsiella pneumoniae after 48 hrs by broth microdilution technique; assay type: functional; in short: as §1
[9] = Spermicidal activity in human semen assessed as sperm immobilization at 0.1 % w/v up to 30 seconds by phase contrast microscopy; assay type: functional
Aspergillus fumigatus = assay: Antifungal activity against Aspergillus fumigatus after 48 hrs by broth microdilution technique; assay type: functional, organism-based; in short: as §2

Row | Compound | MIC (Escherichia coli) [µg/mL] | IC50 (Candida albicans [2]) [µg/mL] | IC50 (Candida albicans [3]) [µg/mL] | IC50 [4] [µg/mL] | IC50 (Sporothrix schenckii) [µg/mL] | MIC (Pseudomonas aeruginosa) [µg/mL] | IC50 (Candida albicans [6]) [µg/mL] | MIC (Staphylococcus aureus) [µg/mL] | IC50 (Cryptococcus neoformans) [µg/mL] | IC50 (Candida parapsilosis) [µg/mL] | IC50 (Candida albicans [7]) [µg/mL] | IC50 (Candida albicans [8]) [µg/mL] | MIC (Klebsiella pneumoniae) [µg/mL] | IC50 (Aspergillus fumigatus) [µg/mL] | Activity [1] [%] | minimal effective concentration (Trichomonas vaginalis) [µg/mL] | IC50 (HeLa) [µg/mL] | IC50 [5] [µg/mL] | Activity [9] [%]
1 | CCCCSC(=S)n1ccnc1 | ≥ 50 | 1.53 (≈ 7.64 µM) | 3.5 (≈ 17.5 µM) | > 50 | > 50 | ≥ 50 | 6.17 (≈ 30.8 µM) | ≥ 50 | 3.79 (≈ 18.9 µM) | 1.94 (≈ 9.68 µM) | 5.41 (≈ 27 µM) | 1.29 (≈ 6.44 µM) | ≥ 50 |  | 100 | > 200 | 48.7 (≈ 243 µM) | 45.64 (≈ 228 µM) | 80
2 | CSC(=S)n1cncn1 | ≥ 50 | > 50 | 38 (≈ 239 µM) | > 50 | 4.34 (≈ 27.3 µM) | ≥ 50 | > 50 | ≥ 50 | > 50 | > 50 | 31.2 (≈ 196 µM) | 1.43 (≈ 8.98 µM) | ≥ 50 | > 50 | 100 | > 200 | 53.7 (≈ 337 µM) | 39.54 (≈ 248 µM) | 0
3 | CCCCCCCCCc1ccc(OCCOCCOCCOCCOCCOCCOCCOCCOCCO)cc1 [NONOXYNOL 9] |  |  |  |  |  |  |  |  |  |  |  |  |  |  | 100 | 37.4 | 37 (≈ 60 µM) | 21 (≈ 34 µM) | 100

More lines, main results first:

Row | MIC (Escherichia coli) [µg/mL] | IC50 (Candida albicans [2]) [µg/mL] | IC50 (Candida albicans [3]) [µg/mL] | IC50 [4] [µg/mL] | IC50 (Sporothrix schenckii) [µg/mL] | MIC (Pseudomonas aeruginosa) [µg/mL] | IC50 (Candida albicans [6]) [µg/mL] | MIC (Staphylococcus aureus) [µg/mL] | IC50 (Cryptococcus neoformans) [µg/mL] | IC50 (Candida parapsilosis) [µg/mL] | IC50 (Candida albicans [7]) [µg/mL] | IC50 (Candida albicans [8]) [µg/mL] | MIC (Klebsiella pneumoniae) [µg/mL] | IC50 (Aspergillus fumigatus) [µg/mL] | Compound | Activity [1] [%] | minimal effective concentration (Trichomonas vaginalis) [µg/mL] | IC50 (HeLa) [µg/mL] | IC50 [5] [µg/mL] | Activity [9] [%]
4 | ≥ 50 | 2.12 (≈ 9.89 µM) | 5.09 (≈ 23.7 µM) | 2.02 (≈ 9.42 µM) | 5.71 (≈ 26.6 µM) | ≥ 50 | 7.64 (≈ 35.6 µM) | ≥ 50 | 5.57 (≈ 26 µM) | > 50 | 4.69 (≈ 21.9 µM) | 1.34 (≈ 6.25 µM) | ≥ 50 | 23.8 (≈ 111 µM) | CCCCSC(=S)n1ccnc1C | 100 | > 200 | 85.5 (≈ 399 µM) | 220 (≈ 1030 µM) | 0
5 | ≥ 50 | > 50 | > 50 | > 50 | > 50 | ≥ 50 | > 50 | ≥ 50 | > 50 | > 50 | > 50 | > 50 | ≥ 50 | > 50 | CCCCCCCCSC(=S)n1cnc2ccccc21 | 95 | > 200 |  |  | 0
